ChEMBL document CHEMBL4811233, “Synthesis, Structure-Activity Relationships, and Antiviral Activity of Allosteric Inhibitors of Flavivirus NS2B-NS3 Protease” (J Med Chem, 2021)
Active and inactive are the calls of the source. The calls are words filed in the database; no cut-off is given here.

Columns and labels:
[1] = target: Nonstructural protein 3 (Zika virus, UniProt A0A024AXB9); assay: Inhibition Zika virus NS2B (47 to 95 residues)/NS3 (1 to 170 residues) protease expressed in Escherichia coli BL21 using 7-amino-4-methylcoumarin as substrate by fluorescence assay
Nonstructural protein 3, sequence (A0A024AXB9 whole entry, the tested form may be a part): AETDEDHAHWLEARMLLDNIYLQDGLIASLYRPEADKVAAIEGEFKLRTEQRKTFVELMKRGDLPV
Outline: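 Single-chain NS2B(47–95)–Gly4-Ser-Gly4–NS3(1–170) enzyme at 1 nM in 20 mM HEPES pH 7.3 with 0.05% Triton X-100. Compound (1 nM–10 µM, triplicate) is preincubated 10 min before adding Bz-Nle-Lys-Lys-Arg-AMC at 20 µM. Fluorescence (Ex 360/Em 460 nm) is read every 30 s. IC50 comes from dose-response fitting of initial velocities, 3 independent experiments with SD.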

[2] = target: Genome polyprotein (dengue virus type 2, UniProt P29990); assay: Inhibition Dengue serotype-2 NS3B/NS3 protease using 7-amino-4-methylcoumarin as substrate by fluorescence assay
Genome polyprotein (dengue virus type 2, UniProt P29990), sequence (P29990 1346-1475 limits assumed): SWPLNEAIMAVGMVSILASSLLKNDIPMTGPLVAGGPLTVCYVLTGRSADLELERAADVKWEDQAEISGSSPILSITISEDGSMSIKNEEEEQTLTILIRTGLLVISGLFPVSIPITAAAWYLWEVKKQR
Genome polyprotein (dengue virus type 2, UniProt P29990), sequence (P29990 1476-2093 limits assumed): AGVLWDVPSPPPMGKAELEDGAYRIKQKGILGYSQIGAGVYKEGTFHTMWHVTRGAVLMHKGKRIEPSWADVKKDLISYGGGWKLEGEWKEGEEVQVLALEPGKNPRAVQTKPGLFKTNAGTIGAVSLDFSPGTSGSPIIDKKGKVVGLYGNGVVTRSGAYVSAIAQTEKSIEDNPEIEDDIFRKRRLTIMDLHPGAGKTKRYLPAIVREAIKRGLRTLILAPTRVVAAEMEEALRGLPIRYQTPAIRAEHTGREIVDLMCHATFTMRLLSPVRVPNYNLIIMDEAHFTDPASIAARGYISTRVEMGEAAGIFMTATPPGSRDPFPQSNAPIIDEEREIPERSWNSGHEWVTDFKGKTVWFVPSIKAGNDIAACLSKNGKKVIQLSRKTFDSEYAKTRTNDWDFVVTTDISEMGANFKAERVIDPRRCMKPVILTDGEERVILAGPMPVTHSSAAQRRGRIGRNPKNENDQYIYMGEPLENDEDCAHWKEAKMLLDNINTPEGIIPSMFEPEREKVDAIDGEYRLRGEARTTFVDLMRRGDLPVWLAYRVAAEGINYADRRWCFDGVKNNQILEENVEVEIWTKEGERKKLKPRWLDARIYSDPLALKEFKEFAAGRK

[3] = target: Genome polyprotein (West Nile virus, UniProt P06935); assay: Inhibition West Nile virus NS3B/NS3 protease using 7-amino-4-methylcoumarin as substrate by fluorescence assay
Genome polyprotein (West Nile virus, UniProt P06935), sequence (P06935 1371-1501 limits assumed): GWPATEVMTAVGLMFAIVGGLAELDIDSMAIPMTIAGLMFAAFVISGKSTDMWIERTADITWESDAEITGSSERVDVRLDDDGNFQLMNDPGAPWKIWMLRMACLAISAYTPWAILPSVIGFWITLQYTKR
Genome polyprotein (West Nile virus, UniProt P06935), sequence (P06935 1502-2120 limits assumed): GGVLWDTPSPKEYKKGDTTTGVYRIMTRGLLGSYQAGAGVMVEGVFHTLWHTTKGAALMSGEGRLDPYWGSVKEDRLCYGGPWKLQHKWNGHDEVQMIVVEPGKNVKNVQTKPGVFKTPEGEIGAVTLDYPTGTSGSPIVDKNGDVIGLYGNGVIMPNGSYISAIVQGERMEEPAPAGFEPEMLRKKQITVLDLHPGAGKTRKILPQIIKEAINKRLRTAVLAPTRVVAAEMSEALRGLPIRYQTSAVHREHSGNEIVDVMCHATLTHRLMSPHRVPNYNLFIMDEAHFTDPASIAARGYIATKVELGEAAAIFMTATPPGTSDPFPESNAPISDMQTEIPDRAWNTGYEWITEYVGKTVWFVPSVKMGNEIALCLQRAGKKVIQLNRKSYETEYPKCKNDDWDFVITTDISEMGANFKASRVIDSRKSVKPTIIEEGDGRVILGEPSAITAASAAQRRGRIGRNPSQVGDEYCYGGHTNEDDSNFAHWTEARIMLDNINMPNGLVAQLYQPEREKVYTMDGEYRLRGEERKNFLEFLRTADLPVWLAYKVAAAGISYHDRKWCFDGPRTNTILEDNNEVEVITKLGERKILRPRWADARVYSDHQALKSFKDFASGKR

[4] = system: Zika virus; assay: Antiviral activity against Zika virus infected in human U87 cells assessed as reduction in infectious virus in supernatant by measuring infection of Vero cells preincubated with viral infected […] cells for 48 hrs and measured following infection of supernatants with Vero cells for 7 days by microscopy; format: functional; settings: U-87 MG
Outline: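 U87 cells (2×10^4/well, DMEM with 2% FBS monolayer) infected with ZIKV FLR strain (passage-3 stock) at MOI 0.01 for 1 h, then washed. Compound added in triplicate for 48 h at 37 °C. Supernatant half-log dilutions are titrated on Vero cells in quadruplicate for 7 days, with CPE read by microscopy plus MTT. EC68 is the half-log TCID50 reduction versus control; ≥2 independent experiments.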

[5] = system: Zika virus; assay: Antiviral activity against Zika virus infected in human U87 cells assessed as inhibition of viral replication at 10 uM; format: functional, organism-based
[6] = system: U-87 MG; assay: Cytotoxicity against human U87 cells assessed as inhibition of proliferation at 10 uM by MTT assay; format: cell-based; settings: u-87mg atcc
[7] = system: Vero; assay: Cytotoxicity against African green monkey Vero cells assessed as inhibition of proliferation at 10 uM by MTT assay; format: cell-based; settings: chlorocebus sabaeus
[8] = system: Zika virus; assay: Antiviral activity against Zika Serotype 2 infected mouse model assessed as inhibition of viral load in brain at 30 mg/kg treated for 3 days; format: functional; settings: 72 h, time 3 day
[9] = system: Zika virus; assay: Antiviral activity against Zika Serotype 2 infected mouse model assessed as inhibition of viral load in plasma at 30 mg/kg treated for 3 days; format: functional; settings: 72 h, time 3 day

In the case of `ONCc1ccc(-c2ncc(OCCC3CCNCC3)nc2-c2ccc(CNO)cc2)cc1`, the IC50 [1] is reported as 1600 nM, the IC50 [2] is reported as 3800 nM and the IC50 [3] is reported as 3200 nM.
In the case of `CC(C)(C)C(=O)OCc1ccc(-c2ncc(OCC3CCNCC3)nc2-c2ccc(COC(=O)C(C)(C)C)cc2)cc1`, the IC50 [1] is reported as 9800 nM, the IC50 [2] is reported as 13400 nM and the IC50 [3] is reported as 20000 nM.
In the case of `Brc1ccc(-c2ncc(OCC3CCNCC3)nc2-c2ccc(Br)cc2)cc1`, the EC68 [4] is reported as > 10 µM, the IC50 [1] is reported as 21700 nM and the IC50 [2] is reported as 35000 nM. The IC50 [3] was > 50000 nM.
For `CC(C)(C)c1ccc(-c2ncc(OCC3CCNCC3)nc2-c2ccc(C(C)(C)C)cc2)cc1`, the EC68 [4] was 5 µM, the IC50 [1] was 3100 nM and the IC50 [2] was 8400 nM. The IC50 [3] was 9500 nM.
With `NCc1ccc(-c2ncc(OCC3CCNCC3)nc2-c2ccc(O)cc2)cc1` the EC68 [4] was > 10 µM and the inhibition [5] was “inactive”.
In the case of `NCc1ccc(-c2ncc(OCC3CCNCC3)nc2-c2ccc(-c3cn[nH]c3)cc2)cc1`, the EC68 [4] is reported as 2.5 µM, the IC50 [1] is reported as 760 nM and the IC50 [2] is reported as 210 nM.
With `NCc1ccc(-c2ncc(OCC3CCNCC3)nc2-c2ccc(C3CCOCC3)nc2)cc1` the EC68 [4] was 3 µM, the IC50 [1] was 1000 nM and the Activity [6] was “Non-Toxic”. For the same molecule, the Activity [7] was “Non-Toxic”.
Work on `NCc1ccc(-c2ncc(OCC3CCNCC3)nc2-c2ccc(-c3ccoc3)cc2)cc1` yielded an EC68 [4] of 0.3 µM, an inhibition in vivo at 30 mg/kg [8] of 98% and an IC50 [2] of 590 nM. It also gave an inhibition in vivo at 30 mg/kg [9] of 96% and an IC50 [3] of 780 nM.
In the case of `NC(=O)c1ccc(-c2ncc(OCC3CCNCC3)nc2-c2ccc(-c3ccoc3)cc2)cc1`, the EC68 [4] is reported as 2.5 µM, the IC50 [1] is reported as 1100 nM and the IC50 [2] is reported as 980 nM. It also gave an IC50 [3] of 1340 nM.
Work on `NCc1ccc(-c2ncc(OCC3CCNCC3)nc2-c2ccc3[nH]ccc3c2)cc1` yielded an EC68 [4] of 2.5 µM, an IC50 [2] of 640 nM and an IC50 [3] of 930 nM.
Work on `CC(Oc1cnc(-c2ccc(CN)cc2)c(-c2ccc(-c3ccoc3)cc2)n1)C1CCNCC1` (racemic) yielded an EC68 [4] of 1.2 µM and an IC50 [1] of 240 nM.
For `NCc1ccc(-c2ncc(OCC3CCNCC3)nc2-c2ccc(-c3ccncc3)cc2)cc1`, the IC50 [1] was 26500 nM, the IC50 [2] was > 50000 nM and the IC50 [3] was > 50000 nM.
For `NCc1ccc(-c2ncc(OCC3CCNCC3)nc2-c2ccc(Oc3ccccc3)cc2)cc1`, the IC50 [1] was 32600 nM, the IC50 [2] was > 50000 nM and the IC50 [3] was > 50000 nM.
`NCc1ccc(-c2ncc(OCC3CCNCC3)nc2-c2ccc(C3CCOCC3)cc2)cc1` was tested, and the EC68 [4] was 0.6 µM, the IC50 [1] was 130 nM and the Activity [6] was “Non-Toxic”. For the same molecule, the IC50 [2] was 2400 nM, the IC50 [3] was 820 nM and the Activity [7] was “Non-Toxic”.
For `NCc1ccc(-c2nc(OCC3CCNCC3)cnc2-c2ccc(-c3ccoc3)cc2)cc1`, the EC68 [4] was 1.2 µM and the IC50 [1] was 680 nM.
In the case of `NCc1ccc(-c2cc(CNCC3CCNCC3)sc2-c2ccc(CN)cc2)cc1`, the IC50 [1] is reported as 10700 nM and the IC50 [3] is reported as > 50000 nM.
In the case of `Cc1cc(CN)ccc1-c1ncc(OCC2CCNCC2)nc1-c1ccc(CN)cc1C`, the IC50 [1] is reported as 2100 nM, the IC50 [2] is reported as 6300 nM and the IC50 [3] is reported as 3600 nM.
In the case of `NCc1ccc(-c2ccc(NCC3CCNCC3)nc2-c2ccc(-c3ccoc3)cc2)cc1`, the EC68 [4] is reported as 1.2 µM, the IC50 [1] is reported as 790 nM and the IC50 [2] is reported as 860 nM. The IC50 [3] was 1300 nM.
In the case of `CNCc1ccc(-c2ncc(OCC3CCNCC3)nc2-c2ccc(-c3ccoc3)cc2)cc1`, the EC68 [4] is reported as 1.2 µM, the IC50 [2] is reported as 730 nM and the IC50 [3] is reported as 870 nM.
In the case of `Cc1cc(-c2ccoc2)ccc1-c1nc(OCC2CCNCC2)cnc1-c1ccc(CN)cc1`, the IC50 [1] is reported as 17100 nM, the Activity [6] is reported as “Non-Toxic” and the Activity [7] is reported as “Non-Toxic”.
With `Ic1ccc(-c2ncc(OCCC3CCNCC3)nc2-c2ccc(I)cc2)cc1` the IC50 [1] was 4700 nM, the IC50 [2] was 10200 nM and the IC50 [3] was 1800 nM.
`c1cc(-c2ccc(-c3ncc(OCC4CCNCC4)nc3-c3ccc(-c4ccsc4)cc3)cc2)cs1` gave an IC50 [1] of 1400 nM, an IC50 [2] of 3600 nM and an IC50 [3] of 6600 nM.
With `NCc1ccc(-c2ncc(NCC3CCNCC3)nc2-c2ccc(-c3ccoc3)cc2)cc1` the EC68 [4] was 1.2 µM, the IC50 [1] was 400 nM and the IC50 [2] was 290 nM. The IC50 [3] was 510 nM.
